Experiments:
Mus musculus [1] = test: In vivo percent glucose normalization in mice at a concentration of 25 mg/kg; assay type: functional
Summary of the method: (§1)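 Six- to eight-week-old C57BL/6J-ob/ob mice, acclimated 1 week, bled retroorbitally before treatment. Oral gavage once daily for four days in 0.25% (w/v) methylcellulose in water, unadjusted pH. Bled again 24 h after the fourth dose. Plasma glucose read by hexokinase UV method. Expressed as % normalization: vehicle = 0%, ciglitazone 50 mg/kg = 100%.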

[2] = In vitro stimulation of 2-Deoxyglucose uptake in L6 myocytes from rat skeletal myoblasts at a concentration of 3 uM; assay type: functional
Summary of the method: (§2)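 Rat L6 myoblasts grown 14 days in MEMalpha + 2% FBS to fuse into myocytes, then serum-depleted 5 h. Uptake of 0.1 mM [1-14C]2-deoxyglucose in Dulbecco's PBS (+Ca, Mg) for 10 min at room temperature, stopped by ice-cold saline washes. Cells dissolved in 0.1 M NaOH and scintillation counted. Reported relative to 1 µM insulin set at 1.0.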

3T3-L1 [3] = test: In vitro fold stimulation of glucose transporter protein in 3T3-L1 adipocytes at a concentration of 30 uM; assay type: functional, Mus musculus
Summary of the method: (§3)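 Differentiated 3T3-L1 adipocytes (days 7–11 after start of differentiation) exposed to compound in DMEM + 10% FBS, 0.1% DMSO final, medium renewed with fresh drug after 24 h, total 48 h. Triton X-100/EDTA/DTT extracts dot-blotted, probed with affinity-purified rabbit anti-GLUT1 (0.5 μg/mL) then 125I goat anti-rabbit IgG, gamma-counted; transporter quantified against basal-extract standard curve, fold over DMSO control.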

[4] = In vitro stimulation of 2-Deoxyglucose uptake in L6 myocytes from rat skeletal myoblasts at a concentration of 10 uM; assay type: functional; summary of the method: as §2
3T3-L1 [5] = test: In vitro fold stimulation of glucose transporter protein in 3T3-L1 adipocytes at a concentration of 10 uM; assay type: functional, Mus musculus; summary of the method: as §3
[6] = In vitro stimulation of 2-Deoxyglucose uptake in L6 myocytes from rat skeletal myoblasts at a concentration of 30 uM; assay type: functional; summary of the method: as §2
Mus musculus [7] = test: Compound was evaluated for in vivo for % glucose normalization in mice at a concentration of 10 mg/kg.; assay type: functional; summary of the method: as §1
Mus musculus [8] = test: Compound was evaluated for in vivo for % glucose normalization in mice at a concentration of 5 mg/kg.; assay type: functional; summary of the method: as §1
Mus musculus [9] = test: Compound was evaluated for in vivo for % glucose normalization in mice at a concentration of 2.5 mg/kg.; assay type: functional; summary of the method: as §1

O=C1NC(=O)C(Cc2ccc3c(c2)CC(C2CCCCC2)O3)S1 (centres undefined)
Glucose normalisation (Mus musculus [1]): 23%
2-DG uptake stimulation [2]: 1.1
GT fold stimulation (3T3-L1 [3]): 1.42
2-DG uptake stimulation [4]: 1.85
GT fold stimulation (3T3-L1 [5]): 1.25
2-DG uptake stimulation [6]: 1.66

O=C1NC(=O)C(Cc2ccc3c(c2)CC(CC2CCCCC2)O3)S1 (centres undefined)
Glucose normalisation (Mus musculus [1]): 19%
2-DG uptake stimulation [2]: 0.88
GT fold stimulation (3T3-L1 [3]): 1.41
2-DG uptake stimulation [4]: 1.39
GT fold stimulation (3T3-L1 [5]): 1.14
2-DG uptake stimulation [6]: 1.71

CC1(C2Cc3cc(CC4SC(=O)NC4=O)ccc3O2)CCCCC1 (centres undefined)
Glucose normalisation (Mus musculus [7]): 33%
Glucose normalisation (Mus musculus [1]): 80%
2-DG uptake stimulation [2]: 0.8
GT fold stimulation (3T3-L1 [3]): 1.22
2-DG uptake stimulation [4]: 0.93
GT fold stimulation (3T3-L1 [5]): 1.11
2-DG uptake stimulation [6]: 1.67

O=C1NC(=O)C(Cc2ccc3c(c2)CC(c2ccccc2)O3)S1 (centres undefined)
Glucose normalisation (Mus musculus [7]): 6%
Glucose normalisation (Mus musculus [1]): 85%
2-DG uptake stimulation [2]: 0.76
GT fold stimulation (3T3-L1 [3]): 1.42
2-DG uptake stimulation [4]: 0.99
GT fold stimulation (3T3-L1 [5]): 1.14
2-DG uptake stimulation [6]: 1.3

O=C1NC(=O)C(Cc2ccc3c(c2)CCC2(CCCCC2)O3)S1 (centres undefined)
Glucose normalisation (Mus musculus [1]): 35%
2-DG uptake stimulation [2]: 0.97
GT fold stimulation (3T3-L1 [3]): 1.2
2-DG uptake stimulation [4]: 1.52
GT fold stimulation (3T3-L1 [5]): 0.97
2-DG uptake stimulation [6]: 1.22

O=C1NC(=O)C(Cc2ccc3c(c2)C(c2ccccc2)CO3)S1 (centres undefined)
Glucose normalisation (Mus musculus [1]): 32%
2-DG uptake stimulation [2]: 1.05
GT fold stimulation (3T3-L1 [3]): 1.19
2-DG uptake stimulation [4]: 1.24
GT fold stimulation (3T3-L1 [5]): 1.13
2-DG uptake stimulation [6]: 1.42

O=C1NC(=O)C(Cc2ccc3c(c2)CC(Cc2ccccc2)O3)S1 (centres undefined)
Glucose normalisation (Mus musculus [7]): 95%
Glucose normalisation (Mus musculus [1]): 100%
2-DG uptake stimulation [2]: 0.91
GT fold stimulation (3T3-L1 [3]): 1.51
2-DG uptake stimulation [4]: 1.11
GT fold stimulation (3T3-L1 [5]): 1.34
2-DG uptake stimulation [6]: 1.51
Glucose normalisation (Mus musculus [8]): 65%
Glucose normalisation (Mus musculus [9]): 0%

COc1ccc(CC2CCc3cc(CC4SC(=O)NC4=O)ccc3O2)cc1 (centres undefined)
Glucose normalisation (Mus musculus [7]): 68%
Glucose normalisation (Mus musculus [1]): 85%
2-DG uptake stimulation [2]: 0.92
GT fold stimulation (3T3-L1 [3]): 1.21
2-DG uptake stimulation [4]: 1.15
GT fold stimulation (3T3-L1 [5]): 1.08
2-DG uptake stimulation [6]: 0.69
Glucose normalisation (Mus musculus [8]): 10%

O=C1NC(=O)C(Cc2ccc3c(c2)CCC(Cc2ccccn2)O3)S1 (centres undefined)
Glucose normalisation (Mus musculus [7]): 49%
Glucose normalisation (Mus musculus [1]): 74%
2-DG uptake stimulation [2]: 0.76
GT fold stimulation (3T3-L1 [3]): 1.42
2-DG uptake stimulation [4]: 0.96
GT fold stimulation (3T3-L1 [5]): 1.48
2-DG uptake stimulation [6]: 0.96

O=C1NC(=O)C(Cc2ccc3c(c2)CCC(c2ccccc2)O3)S1 (centres undefined)
Glucose normalisation (Mus musculus [7]): 0%
Glucose normalisation (Mus musculus [1]): 70%
2-DG uptake stimulation [2]: 0.78
GT fold stimulation (3T3-L1 [3]): 1.37
2-DG uptake stimulation [4]: 0.95
GT fold stimulation (3T3-L1 [5]): 1.05
2-DG uptake stimulation [6]: 1.15

O=C1NC(=O)C(Cc2ccc3c(c2)CCC(C2CCCCC2)O3)S1 (centres undefined)
Glucose normalisation (Mus musculus [7]): 75%
Glucose normalisation (Mus musculus [1]): 69%
2-DG uptake stimulation [2]: 1.28
GT fold stimulation (3T3-L1 [3]): 1.23
2-DG uptake stimulation [4]: 2.08
GT fold stimulation (3T3-L1 [5]): 1.03
2-DG uptake stimulation [6]: 2.23
Glucose normalisation (Mus musculus [8]): 65%
Glucose normalisation (Mus musculus [9]): 5%

CCC1(CC)CCc2cc(CC3SC(=O)NC3=O)ccc2O1 (centres undefined)
Glucose normalisation (Mus musculus [1]): 24%
2-DG uptake stimulation [2]: 1.01
GT fold stimulation (3T3-L1 [3]): 1.21
2-DG uptake stimulation [4]: 1.33
GT fold stimulation (3T3-L1 [5]): 1.08
2-DG uptake stimulation [6]: 1.38

O=C1NC(=O)C(Cc2ccc3c(c2)CCC2(CCCC2)O3)S1 (centres undefined)
Glucose normalisation (Mus musculus [7]): 64%
Glucose normalisation (Mus musculus [1]): 52%
2-DG uptake stimulation [2]: 0.79
GT fold stimulation (3T3-L1 [3]): 1.1
2-DG uptake stimulation [4]: 1.06
GT fold stimulation (3T3-L1 [5]): 0.95
2-DG uptake stimulation [6]: 1.18
Glucose normalisation (Mus musculus [8]): 50%
Glucose normalisation (Mus musculus [9]): 0%

O=C1NC(=O)C(Cc2ccc3c(c2)CCC(Cc2ccc(OCc4ccccc4)cc2)O3)S1 (centres undefined)
Glucose normalisation (Mus musculus [7]): 100%
Glucose normalisation (Mus musculus [1]): 95%
2-DG uptake stimulation [2]: 1.42
GT fold stimulation (3T3-L1 [3]): 1.59
2-DG uptake stimulation [4]: 1.53
GT fold stimulation (3T3-L1 [5]): 1.48
2-DG uptake stimulation [6]: 1.34
Glucose normalisation (Mus musculus [8]): 73%
Glucose normalisation (Mus musculus [9]): 19%

O=C1NC(=O)C(Cc2ccc3c(c2)CC[C@@H](Cc2ccccc2)O3)S1 (some centres undefined)
Glucose normalisation (Mus musculus [7]): 47%
Glucose normalisation (Mus musculus [1]): 73%
2-DG uptake stimulation [2]: 0.77
GT fold stimulation (3T3-L1 [3]): 1.17
2-DG uptake stimulation [4]: 0.9
GT fold stimulation (3T3-L1 [5]): 1.13
2-DG uptake stimulation [6]: 1.23
Glucose normalisation (Mus musculus [8]): 41%

O=C1NC(=O)C(Cc2ccc3c(c2)CC2(CCCCC2)O3)S1 (centres undefined)
Glucose normalisation (Mus musculus [1]): 56%
2-DG uptake stimulation [2]: 0.85
GT fold stimulation (3T3-L1 [3]): 1.36
2-DG uptake stimulation [4]: 1.28
GT fold stimulation (3T3-L1 [5]): 1.15
2-DG uptake stimulation [6]: 1.62

O=C1NC(=O)C(Cc2ccc3c(c2)CCC(CC2CCCCC2)O3)S1 (centres undefined)
Glucose normalisation (Mus musculus [1]): 7%
2-DG uptake stimulation [2]: 1.14
GT fold stimulation (3T3-L1 [3]): 1.28
2-DG uptake stimulation [4]: 1.55
GT fold stimulation (3T3-L1 [5]): 1.02
2-DG uptake stimulation [6]: 0.68

O=C1NC(=O)C(Cc2ccc3c(c2)CCC(Cc2ccccc2)(Cc2ccccc2)O3)S1 (centres undefined)
Glucose normalisation (Mus musculus [1]): 12%
2-DG uptake stimulation [2]: 0.73
GT fold stimulation (3T3-L1 [3]): 1.23
2-DG uptake stimulation [4]: 0.86
GT fold stimulation (3T3-L1 [5]): 1.03
2-DG uptake stimulation [6]: 0.44

O=C1NC(=O)C(Cc2ccc3c(c2)C(Cc2ccccc2)CO3)S1 (centres undefined)
Glucose normalisation (Mus musculus [1]): 0%
2-DG uptake stimulation [2]: 0.85
GT fold stimulation (3T3-L1 [3]): 1.31
2-DG uptake stimulation [4]: 1.25
GT fold stimulation (3T3-L1 [5]): 1.09
2-DG uptake stimulation [6]: 1.4

O=C1NC(=O)C(Cc2ccc3c(c2)CCC(Cc2ccc(O)cc2)O3)S1 (centres undefined)
Glucose normalisation (Mus musculus [7]): 55%
Glucose normalisation (Mus musculus [1]): 100%
2-DG uptake stimulation [2]: 1.04
GT fold stimulation (3T3-L1 [3]): 1.34
2-DG uptake stimulation [4]: 1.24
GT fold stimulation (3T3-L1 [5]): 1.25
2-DG uptake stimulation [6]: 1.03

O=C1NC(=O)C(Cc2ccc3c(c2)CCC2(CCCCCC2)O3)S1 (centres undefined)
Glucose normalisation (Mus musculus [1]): 0%
2-DG uptake stimulation [2]: 1.32
GT fold stimulation (3T3-L1 [3]): 1.12
2-DG uptake stimulation [4]: 0.99
GT fold stimulation (3T3-L1 [5]): 0.94
2-DG uptake stimulation [6]: 0.43

O=C1NC(=O)C(Cc2ccc3c(c2)CC2(CCCCC2)CO3)S1 (centres undefined)
Glucose normalisation (Mus musculus [7]): 6%
Glucose normalisation (Mus musculus [1]): 68%
2-DG uptake stimulation [2]: 1.15
GT fold stimulation (3T3-L1 [3]): 1.23
2-DG uptake stimulation [4]: 1.27
GT fold stimulation (3T3-L1 [5]): 0.8
2-DG uptake stimulation [6]: 1.38

O=C1NC(=O)C(Cc2ccc3c(c2)CCC(Cc2ccccc2)O3)S1 (centres undefined)
Glucose normalisation (Mus musculus [7]): 70%
Glucose normalisation (Mus musculus [1]): 91%
2-DG uptake stimulation [2]: 0.91
GT fold stimulation (3T3-L1 [3]): 1.48
2-DG uptake stimulation [4]: 1.29
GT fold stimulation (3T3-L1 [5]): 1.14
2-DG uptake stimulation [6]: 1.14
Glucose normalisation (Mus musculus [8]): 48%
Glucose normalisation (Mus musculus [9]): 29%

CC1(COc2ccc(CC3SC(=O)NC3=O)cc2)CCCCC1 (centres undefined) [CIGLITAZONE]
Glucose normalisation (Mus musculus [7]): 52%
Glucose normalisation (Mus musculus [1]): 84%
2-DG uptake stimulation [2]: 0.82
GT fold stimulation (3T3-L1 [3]): 1.51
2-DG uptake stimulation [4]: 1.02
GT fold stimulation (3T3-L1 [5]): 1.49
2-DG uptake stimulation [6]: 0.68

O=C1NC(=O)C(Cc2ccc3c(c2)CC[C@H](Cc2ccccc2)O3)S1 (some centres undefined) [ENGLITAZONE]
Glucose normalisation (Mus musculus [7]): 90%
Glucose normalisation (Mus musculus [1]): 88%
2-DG uptake stimulation [2]: 0.77
GT fold stimulation (3T3-L1 [3]): 1.24
2-DG uptake stimulation [4]: 0.91
GT fold stimulation (3T3-L1 [5]): 1.13
2-DG uptake stimulation [6]: 1.27
Glucose normalisation (Mus musculus [8]): 73%
Glucose normalisation (Mus musculus [9]): 31%

— ChEMBL document CHEMBL1125908, “Substituted dihydrobenzopyran and dihydrobenzofuran thiazolidine-2,4-diones as hypoglycemic agents” (1991)
